Where no end group is shown, it is not given here.
Experiments:
[1] = molecular target: HTRA1 (human) (UniProt Q92743); assay: ITC
[2] = tested on: HTRA1; assay: Soluble tau digest with HTRA1; format: biochemical, human; details: SDS-PAGE; for activation of HTRA1 by CAPN2: 0.5 µM HTRA1, 5 µM tau, 50 mM Tris pH 8.0, 37 °C, CAPN2 titration
[3] = tested on: tau fibrils; assay: Proteolysis of tau fibrils; format: biochemical; details: 2.5 µM tau fibrils, 2.5 µM HTRA1/HTRA1-CAPN2, 37 °C, 50 mM Tris HCl pH 8
[4] = tested on: HTRA1ΔPDZ; assay: Soluble tau digest with HTRA1ΔPDZ; format: biochemical, human; details: 50 µM peptide, 0.5 µM protease, 5 µM tau, 50 mM Tris pH 8.0, 37 °C; SDS-PAGE
Method in brief: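 Soluble tau (5 µM) digested by 0.5 µM protease (HTRA1ΔPDZ run alongside full-length HTRA1) in 50 mM Tris pH 8.0 at 37 °C. Peptides derived from the CAPN2 C terminus were added at 50 µM, with a no-peptide control. Samples were taken at several time points and tau cleavage was followed by SDS-PAGE.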

[5] = tested on: HTRA1 Asn311Ala; assay: Tau digest with loop L3 mutant Asn311Ala; format: biochemical, human; details: 50 µM peptide
Method in brief: (§1)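 HTRA1 loop L3 point mutants were assayed by tau digestion, with or without 50 µM test peptides derived from the CAPN2 C terminus, to measure mutant activity.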

[6] = tested on: HTRA2; assay: Tau digest with HTRA2; format: biochemical, human; details: 0.5 µM HTRA2, 5 µM tau, 50 µM peptide, 50 mM Tris pH 8.0, 37 °C
[7] = tested on: HTRA3; assay: Tau digest with HTRA3; format: biochemical, human; details: 0.5 µM HTRA3, 5 µM tau, 50 µM peptide, 50 mM Tris pH 8.0, 37 °C
[8] = tested on: HTRA1 Lys305Ala; assay: Tau digest with loop L3 mutant Lys305Ala; format: biochemical, human; details: 50 µM peptide
Method in brief: as §1

[9] = tested on: HTRA1 (HEK293 cells); assay: Coimmunoprecipitation of HTRA1 with CAPN2; format: cell-based, human; details: HEK293 lysates; Strep or Myc beads; n = 3
[10] = tested on: tau fibrils; details: in the presence of Ca^2+; cited from earlier work
[11] = molecular target: HTRA1; assay: ITC of HTRA1SA and CAPN2CA; format: binding, human; details: 500 µM HTRA1SA in syringe titrated to 10 µM CAPN2CA, 50 mM bicine, 150 mM NaCl pH 9.0, 37 °C
[12] = tested on: tau; assay: Soluble tau digest with CAPN2 alone; format: biochemical; details: buffers without Ca^2+
Method in brief: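 5 µM soluble tau was incubated with 0.5 µM CAPN2 in 50 mM Tris HCl, pH 8, at 37 °C. Aliquots were withdrawn at set time points and analysed by SDS-PAGE.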

[13] = tested on: tau fibrils; assay: Sedimentation assay of tau fibrils; format: biochemical; details: no Ca^2+, ultracentrifugation
Method in brief: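 Tau fibrils were incubated with HTRA1SA alone, the HTRA1SA–CAPN2 complex, CAPN2 alone, or no protein, then ultracentrifuged. Total sample taken before centrifugation, pellet and supernatant fractions were resolved by SDS-PAGE and stained with Coomassie.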

Molecule “CFD peptide, carboxyl terminus of complement factor D” has a Kd [1] of 4 µM.

With “HTRA1–CAPN2 complexes: hetero-oligomeric complex consisting of the cysteine protease calpain 2 (CAPN2) and HTRA1” the “degradation of soluble tau” value ([2]; 5 µM tau, 0.5 µM HTRA1, 0.5 µM CAPN2, 37 °C, 50 mM Tris HCl pH 8) was “degradation of soluble tau was improved” and the “proteolysis of tau fibrils” value [3] was “a slight decrease of HTRA1 activity”.

With LISWLCFSVL the “activation of HTRA1ΔPDZ by peptides” value [4] was “not activated”.

In the case of LISWLSDSEL, the “activation of HTRA1ΔPDZ by peptides” value [4] is reported as “activated wild-type but not HTRA1ΔPDZ”.

With LISWLSFSDL the “activation of HTRA1 Asn311Ala” value [5] was “still allowed activation”, the “effect on HTRA2 activity” value [6] was “HTRA2 weakly” and the “effect on HTRA3 activity” value [7] was “activated HTRA3 strongly”. The “activation of HTRA1 Lys305Ala” value [8] was “still allowed activation”.

B1: CCNH peptide, carboxyl terminus of cyclin H (peptide)
peptide: EWTDDDLVESL
modifications: not fully specified
In the case of B1, the Kd [1] is reported as 40 µM.

B2: CAPN2: CAPN2 heterodimer consists of a cysteine protease and a regulatory subunit (protein, UniProt P17655 20-700; P04632 1-268, looked up)
Calpain-2 catalytic subunit: SHDRAIKYLNQDYEALRNECLEAGTLFQDPSFPAIPSALGFKELGPYSSKTRGIEWKRPTEICADPQFIIGGATRTDICQGALGDCWLLAAIASLTLNEEILARVVPLNQSFQENYAGIFHFQFWQYGEWVEVVVDDRLPTKDGELLFVHSAEGSEFWSALLEKAYAKINGCYEALSGGATTEGFEDFTGGIAEWYELKKPPPNLFKIIQKALQKGSLLGCSIDITSAADSEAITFQKLVKGHAYSVTGAEEVESNGSLQKLIRIRNPWGEVEWTGRWNDNCPSWNTIDPEERERLTRRHEDGEFWMSFSDFLRHYSRLEICNLTPDTLTSDTYKKWKLTKMDGNWRRGSTAGGCRNYPNTFWMNPQYLIKLEEEDEDEEDGESGCTFLVGLIQKHRRRQRKMGEDMHTIGFGIYEVPEELSGQTNIHLSKNFFLTNRARERSDTFINLREVLNRFKLPPGEYILVPSTFEPNKDGDFCIRVFSEKKADYQAVDDEIEANLEEFDISEDDIDDGFRRLFAQLAGEDAEISAFELQTILRRVLAKRQDIKSDGFSIETCKIMVDMLDSDGSGKLGLKEFYILWTKIQKYQKIYREIDVDRSGTMNSYEMRKALEEAGFKMPCQLHQVIVARFADDQLIIDFDNFVRCLVRLETLFKIFKQLDPENTGTIELDLISWLCFSVL
Calpain small subunit 1: MFLVNSFLKGGGGGGGGGGGLGGGLGNVLGGLISGAGGGGGGGGGGGGGGGGGGGGTAMRILGGVISAISEAAAQYNPEPPPPRTHYSNIEANESEEVRQFRRLFAQLAGDDMEVSATELMNILNKVVTRHPDLKTDGFGIDTCRSMVAVMDSDTTGKLGFEEFKYLWNNIKRWQAIYKQFDTDRSGTICSSELPGAFEAAGFHLNEHLYNMIIRRYSDESGNMDFDNFISCLVRLDAMFRAFKSLDKDGTGQIQVNIQEWLQLTMYS
For B2, the “activation of HTRA1 by CAPN2” value [2] is given as “improved activation of HTRA1 by CAPN2 compared to the isolated C-terminal decapeptide”, the “coimmunoprecipitation with HTRA1” value [9] is given as “complex formation was supported by coimmunoprecipitations” and the “proteolysis of tau fibrils by CAPN2” value [10] is given as “proteolyzes fibrils”. The Kd [11] was 4 µM, the “digestion of tau by CAPN2” value [12] was “does not digest tau” and the “tau fibril dissociation (solubilization)” value ([13]; equimolar amounts, SDS-PAGE and Coomassie) was “Partial fibril dissociation”. For the same molecule, the “co-sedimentation with tau fibrils” value [13] was “co-sedimentation of CAPN2 and fibrils”.

B3: CAPN2CA (protein)
chain 1: SHDRAIKYLNQDYEALRNECLEAGTLFQDPSFPAIPSALGFKELGPYSSKTRGIEWKRPTEICADPQFIIGGATRTDICQGALGDAWLLAAIASLTLNEEILARVVPLNQSFQENYAGIFHFQFWQYGEWVEVVVDDRLPTKDGELLFVHSAEGSEFWSALLEKAYAKINGCYEALSGGATTEGFEDFTGGIAEWYELKKPPPNLFKIIQKALQKGSLLGCSIDITSAADSEAITFQKLVKGHAYSVTGAEEVESNGSLQKLIRIRNPWGEVEWTGRWNDNCPSWNTIDPEERERLTRRHEDGEFWMSFSDFLRHYSRLEICNLTPDTLTSDTYKKWKLTKMDGNWRRGSTAGGCRNYPNTFWMNPQYLIKLEEEDEDEEDGESGCTFLVGLIQKHRRRQRKMGEDMHTIGFGIYEVPEELSGQTNIHLSKNFFLTNRARERSDTFINLREVLNRFKLPPGEYILVPSTFEPNKDGDFCIRVFSEKKADYQAVDDEIEANLEEFDISEDDIDDGFRRLFAQLAGEDAEISAFELQTILRRVLAKRQDIKSDGFSIETCKIMVDMLDSDGSGKLGLKEFYILWTKIQKYQKIYREIDVDRSGTMNSYEMRKALEEAGFKMPCQLHQVIVARFADDQLIIDFDNFVRCLVRLETLFKIFKQLDPENTGTIELDLISWLCFSVL
chain 2: MFLVNSFLKGGGGGGGGGGGLGGGLGNVLGGLISGAGGGGGGGGGGGGGGGGGGGGTAMRILGGVISAISEAAAQYNPEPPPPRTHYSNIEANESEEVRQFRRLFAQLAGDDMEVSATELMNILNKVVTRHPDLKTDGFGIDTCRSMVAVMDSDTTGKLGFEEFKYLWNNIKRWQAIYKQFDTDRSGTICSSELPGAFEAAGFHLNEHLYNMIIRRYSDESGNMDFDNFISCLVRLDAMFRAFKSLDKDGTGQIQVNIQEWLQLTMYS
With B3 the “activation of HTRA1 by CAPN2” value [2] was “dose-dependent activation of HTRA1”.
